Only a selection was taken, and hits are over-represented in it overall.
CHOP inhibitor = inhibitors of CHOP promoter induction, primary screen, cell-based, unfolded protein response, luciferase reporter; CHO-K1 CHOP-promoter luciferase, tunicamycin-induced, 15-18 h; inhibition, % at 10 µM; actives 3.8% (n = 220,000); AID 2732, 2010;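 active means compounds that reduced the stress-induced luciferase reporter signal by more than about 70% of percent inhibition, limit read from the data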
A1 inh = caspase 3/7 activation in MEF A1-2A-BIM cells, primary screen, A1 inhibitor project, cell-based, luminescence, HTS. Caspase-Glo 3/7 luminescence, 3 h; percent of clofoctol response, vehicle zero. actives 0.066% (n = 330,000). caspase activation, % (concentration not given with the values);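 active means over half of replicate activation scores above 10%, or exactly half above 10 with the replicate mean above 10; inconclusive means replicate mean below 10 yet half the replicates above 10; inactive means over half of replicates below 10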
CHOP UPR activ = activators of apoptotic CHOP UPR arm, primary screen, cell-based, CHO-CHOP luciferase reporter, luminescence, uHTS; UPR activation; percent of tunicamycin response over DMSO baseline; activation, % at 10 µM; actives 0.34% (n = 330,000);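 active means at 10 µM dose, activation of 40% or more, normalized to positive control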
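Assay system: CHO cells with stable CHOP pathway luciferase reporter; Buffer or medium: F12 plus 10% serum; Times: 16-18 h cell attachment, then 6 h compound exposure, 37 °C; Signal: luciferase luminescence; Read-out basis: percent activation relative to tunicamycin control; Control set: tunicamycin high control, DMSO low control.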
XBP1 UPR activ = activators of adaptive XBP1 UPR arm, primary screen, cell-based, CHO-XBP1 luciferase reporter, luminescence, uHTS; IRE1-XBP1 UPR activation; percent of tunicamycin response, DMSO as zero; AID 463104, 2010; actives 0.33% (n = 330,000); activation, % at 20 µM;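 active means versus positive control, 20 µM dose yields 30% or more activation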
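Material – CHO cell line with stable XBP1 luciferase reporter · Buffer or medium – F12 plus 10% FBS · Compound – single point, 20 µM final compound, 1% DMSO · Schedule – 16-18 h cell attachment at 37 °C, then 6 h compound exposure · Signal – Steady-Glo luminescence read · Benchmarks – high control tunicamycin 10 µg/mL final, low control DMSO vehicle only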
Large screens that a line does not name were inactive.

O=C(NNC(=S)Nc1ccc(F)c(Cl)c1)C1CC1	none
Cc1[nH]c2ccccc2c1/C=N/n1cnnc1	none
O=C(c1ccccc1F)N1CCN(c2cccc(C(F)(F)F)c2)CC1	CHOP inhibitor 74
CCCCc1nn(-c2cc(Cl)ccc2OC)c2c1C(=O)CC(C)(C)C2	CHOP inhibitor 81
CC(C)(C)c1ccc(C(=O)N2CCC3(CC2)NCCc2[nH]cnc23)cc1	none (no result: CHOP inhibitor)
Cc1cccc(C)c1OCc1nnc(NC(=O)CSc2ccc(Cl)cc2)s1	CHOP inhibitor 83
O=c1c2ccc(Cl)cc2[nH]c(=S)n1CCC1=CCCCC1	CHOP inhibitor 83.6
C=CCOc1ccc(C(=O)/C=C2/C(=O)Nc3ccccc32)cc1	none (no result: CHOP inhibitor)
COCCCn1cc(C(=O)c2cc(Br)ccc2O)cc(C#N)c1=O	none
O=C(Nc1cc(C(F)(F)F)ccc1N1CCOCC1)C1Cc2ccccc2CN1C(=O)c1ccco1 (configuration not stated)	CHOP inhibitor 72
Cc1cccc(N2CCN(C(c3cccs3)c3nnnn3C(C)(C)C)CC2)c1C (configuration not stated)	CHOP inhibitor 77.4
Cc1cc(NC(=O)CSc2nc3ccccc3[nH]2)n(-c2ccccc2)n1	none
O=C(Cc1cccc2ccccc12)N/N=C/c1ccc(F)cc1	CHOP inhibitor 74
O=C(Cc1cccc2ccccc12)N/N=C1\CCCc2ccccc21	CHOP inhibitor 92
CC(C)(C)C1(C)OC(=O)C(=Cc2ccc(OCC(=O)Nc3ccccc3)cc2)C(=O)O1 (configuration not stated)	none
COc1ccc(S(=O)(=O)n2nc(-c3ccc(Cl)cc3)cc2N)cc1OC	none
CC(=O)Nc1ccc(/C=N/OCC(=O)Nc2ccc(C)cc2)cc1	none
COc1ccccc1-n1c(SCC(=O)NC2CCCC2)nc2cccnc21	A1 inh inconclusive
COc1cccc(NC(=O)C(NC2CCCC2)c2ccccc2)c1 (configuration not stated)	CHOP inhibitor 82
CCCCCCCCCCS(=O)(=O)N/N=C/c1ccc(O)cc1	none
Cc1ccc(SCc2cc(=O)[nH]c(N3CCN(Cc4ccc5c(c4)OCO5)CC3)n2)cc1	CHOP inhibitor 75
COc1ccc(NC2=Nc3ccccc3N3C2=Nc2c(c(C)nn2-c2ccc(C)cc2)C3c2cccnc2)cc1 (configuration not stated)	none
C=CS(=O)(=O)c1sc(Cl)c(N2CCOCC2)c1[N+](=O)[O-]	CHOP inhibitor 104 (no result: A1 inh, CHOP UPR activ, XBP1 UPR activ)
Cn1c2ccccc2c2cnn(CC(=O)Nc3ccc(F)cc3F)c(=O)c21	CHOP inhibitor 88
Cc1ccc(-c2nc(SCC(N)=O)c(C#N)c3c2CCCC3)cc1	CHOP inhibitor 83
Cc1cccc(OCCCC(=O)O)c1C	CHOP inhibitor 70
CC(C)CC(/C(O)=C(\C#N)c1nc2ccccc2[nH]1)N1C(=O)c2ccccc2C1=O (configuration not stated)	none
OCCNCc1cc(Br)ccc1OCc1ccc(Cl)cc1Cl	CHOP inhibitor 90 (no result: A1 inh, CHOP UPR activ, XBP1 UPR activ)
CCSc1ccc2nnc(-c3cccc(F)c3)n2n1	none
COC(=O)COc1ccc2cccc(-n3cnnn3)c2c1	none
CCCCc1c(O)nc(SCC(=O)c2ccccc2)n(-c2ccccc2)c1=O	none
CC(C)Cc1cc(C(=O)Nc2sc3c(c2C#N)CCC3)no1	none
Cc1cccc(N2CCN(C(=O)CCC(=O)N3Cc4ccccc4Oc4ncccc43)CC2)c1C	none (no result: CHOP inhibitor)
Cc1cc(Nc2cccc(F)c2)nc(NCc2ccccc2)n1	CHOP inhibitor 71
O=C1CCCCC1C(O)c1ccc(Cl)cc1 (configuration not stated)	none
O=c1c2nncn2c2cc(C(F)(F)F)ccc2n1CCNc1ncc(C(F)(F)F)cc1Cl	CHOP inhibitor 85
COc1ccc(-c2nc(CSCC(=O)N3CCc4ccccc4C3)c(C)o2)cc1OC	none
COc1ccccc1C1CCN(C(=O)C2CCCCC2)CC1	none (no result: CHOP inhibitor)
COc1cc(OC)c(C(=O)OCC(=O)NCC2CCCCC2)cc1OC	none (no result: CHOP inhibitor, A1 inh)
Clc1ccc(N=c2ssnc2Cl)nc1	CHOP inhibitor 103.2
COC(=O)c1cc(N2C(=O)C3C(C2=O)C2(C)C=CC3(C)O2)ccc1Cl (configuration not stated)	CHOP inhibitor 74.6
